Key:
[1] = tested on: A431 epidermoid carcinoma cancer cell line; details: 15 µM treatment; ref LaBarbera et al., 2009; cited from earlier work
[2] = tested on: Hep3B hepatocellular carcinoma cells; details: 35 µM for 24 h; ref Lu et al., 2022; cited from earlier work
[3] = tested on: 4T1 murine triple negative breast cancer cells; assay: Resazurin cell viability assay on 4T1 cells; type: cell-based; details: Mus musculus, 4T1, 72 h, read-out: IC50 4T1
Procedure, shortened: (§1)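 Cells were seeded in 96-well plates (4T1 10,000, A549 10,000, HL-60 20,000 per well), with adherent lines settling overnight. Test compound came from a 10 mM DMSO stock, serially diluted in medium to 1.56–50 µM (some 39 nM–12.5 µM), for 72 h; three biological replicates. Resazurin (0.15 mg/ml stock, 20 µl per 100 µl) ran 2 h at 37 °C, read at 530/580 nm. Viability was set against untreated and blank wells; IC50 from curves.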

[4] = tested on: HL‐60 human acute promyelocytic leukemia cells; assay: Resazurin cell viability assay on HL-60 cells; type: cell-based; details: HL-60, 72 h, read-out: IC50 HL‐60
Procedure, shortened: as §1

[5] = tested on: 4T1, A549, and HL‐60 cells; type: cell-based; details: resazurin assay, 72 h, up to 50 µM, three cancer cell lines
Procedure, shortened: as §1

[6] = tested on: HL‐60 cells; assay: Annexin V / propidium iodide flow cytometry; type: cell-based, human; details: 6 µM, 24 h, mean ± SD
Procedure, shortened: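 HL-60 cells (100,000) were treated for 24 h at 1, 3 or 6 µM, then resuspended in Annexin V binding buffer (0.01 M HEPES, 0.14 M NaCl, 2.5 mM CaCl2). Annexin V-Alexa 488 was added for 15 min in the dark at room temperature, then PI (10 µg/ml). Quadrant percentages were taken by flow cytometry; three biological replicates, mean ± SD; two-tailed t test against untreated.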

[7] = tested on: HL‐60 cells; assay: Sub-G1 DNA fragmentation analysis by flow cytometry; type: cell-based, human; details: 6 µM, 72 h; mean ± SD; untreated 11.7 ± 1.2%
[8] = tested on: HL‐60 cells; assay: Mitochondrial membrane depolarization by JC-1 staining; type: cell-based, human; details: 16 h, untreated 7.6 ± 0.6%
[9] = tested on: 4T1 breast carcinoma cells; assay: 4T1 murine breast cancer model; type: in vivo, BALB/c mice; details: 27th day; 60 mg/kg daily i.p.; mean ± SEM, n = 10; untreated 768 ± 134

Naamidine A
Apoptotic effect in A431, in words [1]: apoptotic effects

C=CC(C)(CC/C=C(\C)CCC=C(C)C)S(=O)(=O)CCN=C(N)N (stereo not drawn) [(−)‐Agelasidine A]
Apoptosis and mitochondrial effect in Hep3B, in words [2]: Annexin V+ apoptosis and mitochondrial membrane depolarization

Nc1nc(-c2cccc(NC(=O)c3cc4cc(Cl)ccc4[nH]3)c2)c(C(=O)c2ccccc2)[nH]1 [Compound 29, N‐(3‐(2‐amino‐5‐benzoyl‐1H‐imidazol‐4‐yl)phenyl)‐5‐chloro‐1H‐indole‐2‐carboxamide]
IC50 [3]: 3.1 µM
IC50 [4]: 4.03 µM
Cytotoxic / antiproliferative activity in words [5]: hampered the viability of all three tested cell lines
Early apoptotic cells (AnnV+/PI−) ([6]; untreated 1.9 ± 0.5%): 11.4 ± 1.1%
Necrotic cells (AnnV−/PI+) ([6]; untreated 3.6 ± 1.6%): 5.9 ± 1.1%
Late apoptotic cells (AnnV+/PI+) ([6]; untreated 9.5 ± 2.7%): 44.7 ± 4.8%
Living cells (AnnV−/PI−) ([6]; untreated 85 ± 3.9%): 37.8 ± 4.6%
DNA fragmentation (sub‐G1 population) of HL‐60 cells [7]: 64.3 ± 2.1%
Cells with green JC‐1 accumulation (depolarized MMP) ([8]; 3 µM): 9.4 ± 1.1%
Cells with green JC‐1 monomers (depolarized MMP) ([8]; 6 µM): 29.7 ± 2.1%
4T1 tumor volume [9]: 443 ± 54 mm^3
